From ChEMBL document CHEMBL4411328, “Synthesis and Structural/Functional Characterization of Selective M14 Metallocarboxypeptidase Inhibitors Based on Phosphinic Pseudopeptide Scaffold: Implications on the Design of Specific Optical Probes” (J Med Chem, 2019) come the findings set out here.

The source made the active and inactive calls. No cut-off for these calls is given here.

Series [1] deals with T1, Carboxypeptidase A1 (Homo sapiens) (UniProt P15085).
T1 sequence (whole entry): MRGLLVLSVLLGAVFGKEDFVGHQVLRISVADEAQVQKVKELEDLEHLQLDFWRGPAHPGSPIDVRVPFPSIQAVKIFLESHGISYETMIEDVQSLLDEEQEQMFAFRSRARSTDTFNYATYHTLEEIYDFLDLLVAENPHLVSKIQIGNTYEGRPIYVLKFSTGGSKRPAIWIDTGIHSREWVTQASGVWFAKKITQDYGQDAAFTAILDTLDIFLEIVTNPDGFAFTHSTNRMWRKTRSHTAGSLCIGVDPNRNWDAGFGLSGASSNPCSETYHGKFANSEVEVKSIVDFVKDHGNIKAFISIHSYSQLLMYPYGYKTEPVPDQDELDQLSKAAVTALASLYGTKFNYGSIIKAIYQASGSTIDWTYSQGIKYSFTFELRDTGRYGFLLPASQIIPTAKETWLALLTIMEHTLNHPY
In words: Inhibition of human CPA1 peptide degradation activity at 5 to 500 nM using neurotensin peptide as substrate preincubated for 2 hrs followed by substrate addition and measured up to 7 hrs by MALDI-TOF/TOF spectrometry. A digest of the protocol: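 Human CPA1 (20nM) digested the model peptide neurotensin over a 0-7h time course, with no inhibitor or with inhibitor at 5 and 500nM. Samples were taken at intervals and analyzed by MALDI-TOF MS.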

Series [2] has as its target Carboxypeptidase B2 (Homo sapiens) (UniProt Q96IY4). In words: Inhibition of human TAFI at 1 nM to 1 mM using AAFA as substrate preincubated for 45 mins measured at 30 sec intervals for 15 mins by UV/vis-spectrophotometry. A digest of the protocol: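 Absorbance at 355 nm. Preincubation 45 min at 37 °C with inhibitor before substrate addition. Initial velocities from 30-sec reads over 15 min; triplicates.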

A short description of series [3]: Drug uptake in CPA3 expressing human HeLa cells at 1 to 5 uM treated for 6 hrs followed by cell wash and measured by DAPI-staining based fluorescence confocal microscopy. It is filed as ADME. The method, boiled down:
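HeLa cells with cytoplasmic hCPA3 expression were treated 6 h with the fluorescent probe at 1 or 5 µM, washed, then imaged by fluorescence confocal microscopy for internalization and co-localization with CPA3.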

Sequence of Carboxypeptidase B2 (Homo sapiens) (Q96IY4 whole entry): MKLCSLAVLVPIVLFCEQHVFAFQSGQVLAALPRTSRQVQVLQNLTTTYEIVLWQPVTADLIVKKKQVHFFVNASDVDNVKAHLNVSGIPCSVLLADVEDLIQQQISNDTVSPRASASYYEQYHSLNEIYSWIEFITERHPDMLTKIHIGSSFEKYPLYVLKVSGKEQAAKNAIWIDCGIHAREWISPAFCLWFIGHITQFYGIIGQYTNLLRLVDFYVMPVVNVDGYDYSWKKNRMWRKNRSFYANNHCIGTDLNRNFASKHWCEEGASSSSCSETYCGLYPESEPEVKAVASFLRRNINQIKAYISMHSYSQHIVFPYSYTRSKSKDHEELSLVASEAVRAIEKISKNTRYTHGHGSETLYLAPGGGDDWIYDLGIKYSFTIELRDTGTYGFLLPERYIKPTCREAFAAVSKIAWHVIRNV

As to `CC(=O)N[C@@H](Cc1ccc(O)cc1)C(=O)N[C@@H](C)P(=O)(O)C[C@@H](CCc1ccccc1)C(=O)O`, the inhibition result in series [1] was “Active”.

On to `C[C@H](NC(=O)[C@H](Cc1ccc(O)cc1)NC(=O)COCCOCCNC(=O)CCOCCOCCOCCNC(=O)CCc1ccc(C(=C\C=C2\N(CCCCS(=O)(=O)O)c3ccc4c(S(=O)(=O)[O-])cc(S(=O)(=O)O)cc4c3C2(C)C)/C=C/C2=[N+](CCCCS(=O)(=O)O)c3ccc4c(S(=O)(=O)O)cc(S(=O)(=O)O)cc4c3C2(C)C)cc1)P(=O)(O)C[C@@H](CCc1ccccc1)C(=O)O`, for which the inhibition result in series [2] was “inactive”. The Drug uptake entry in series [3] is reported as “Not Active”.
